Test results taken from ChEMBL document CHEMBL1649452, “The chromosomal toxin gene yafQ is a determinant of multidrug tolerance for Escherichia coli growing in a biofilm” (2009).
Values after ≈ are worked out from the molar mass of the structure shown. Active and inactive are the calls of the source. The calls are words filed in the database; no cut-off is given here.

Key:
Escherichia coli [1] = experiment: Bactericidal activity against yafQ gene-deficient Escherichia coli K-12 BW25113 biofilm assessed as log reduction of viable cells after 24 hrs relative to wild-type Escherichia coli K-12 BW25113; format: functional
How it was run: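 Biofilms grown 24 h at 37°C, 125 rpm, 95% humidity on Calgary device pegs from ~1.0 × 10^7 CFU/ml inoculum (1.0 McFarland diluted 30-fold). After a saline rinse, biofilms went into twofold antibiotic dilutions, were rinsed twice, and sonicated 5 min in LB with 1% Tween 20. Survivors were counted on LB agar after ≥24 h at 37°C. Mean log killing compared with wild type; significance required ≥50-fold difference and non-overlapping SDs.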

Escherichia coli [2] = experiment: Effect on survival of Escherichia coli K-12 BW25113 biofilm harboring pCA24N ptac::yafQ plasmid assessed as increase in cell survival after 24 hrs pretreated with 5 uM of IPTG for 4 hrs relative to wild-type Escherichia coli K-12 […]; format: functional
How it was run: (§1)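 Biofilms grown 24 h at 37°C, 125 rpm, 95% humidity on Calgary device pegs from ~1.0 × 10^7 CFU/ml inoculum. Strain carries IPTG-inducible pCA24N vector, grown with 30 μg/ml chloramphenicol. Biofilms were rinsed, then induced 4 h at 37°C, 125 rpm in LB with chloramphenicol and 5 μM IPTG before twofold antibiotic dilutions. Survivors were recovered by sonication in LB plus 1% Tween 20 and plated; mean log killing calculated.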

Escherichia coli [3] = experiment: Bactericidal activity against Escherichia coli K-12 BW25113 biofilm harboring pCA24N ptac::yafQ plasmid assessed as log reduction of viable cells after 24 hrs pretreated with 5 uM of IPTG for 4 hrs; format: functional, organism-based; how it was run: as §1
Escherichia coli [4] = experiment: Antimicrobial activity against Escherichia coli K-12 BW25113 by broth microdilution method; format: functional
How it was run: (§2)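 Broth microdilution MIC per CLSI protocol; wild-type and ΔyafQ strains from Keio collection, stored at −70°C in LB with 8% DMSO, cultured on LB agar at 37°C.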

Escherichia coli [5] = experiment: Antimicrobial activity against yafQ gene-deficient Escherichia coli K-12 BW25113 by broth microdilution method; format: functional; how it was run: as §2
Escherichia coli [6] = experiment: Bactericidal activity against yafQ gene-deficient Escherichia coli K-12 BW25113 stationary-phase planktonic cell assessed as log reduction of viable cells after 24 hrs; format: functional, organism-based
How it was run: (§3)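 Stationary-phase planktonic cells from LB grown 18–20 h at 225 rpm, 37°C, then pelleted and resuspended at 2× concentration in fresh medium. 100 μl cells added to 100 μl of 2× twofold antibiotic dilutions. Starting counts by viable plating. Recovery, dilution and counting as for biofilms (LB + 1% Tween 20, LB agar ≥24 h at 37°C); mean log killing calculated.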

Escherichia coli [7] = experiment: Bactericidal activity against Escherichia coli K-12 BW25113 stationary-phase planktonic cell assessed as log reduction of viable cells after 24 hrs; format: functional, organism-based; how it was run: as §3
Escherichia coli [8] = experiment: Bactericidal activity against yafQ gene-deficient Escherichia coli K-12 BW25113 biofilm assessed as log reduction of viable cells after 24 hrs; format: functional, organism-based
How it was run: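 Biofilms grown on the 96-peg polystyrene lid of a Calgary biofilm device. Inoculum was a 1.0 McFarland suspension diluted 30-fold in growth medium (~1.0 × 10^7 CFU/ml). Grown 24 h at 37°C, 125 rpm, 95% humidity, then saline-rinsed and exposed to twofold antibiotic dilutions. Rinsed twice, sonicated 5 min in LB + 1% Tween 20, plated on LB agar ≥24 h at 37°C. Mean log killing taken from viable counts.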

Structure (SMILES) | FC (Escherichia coli [1]) | fold change (FC) (Escherichia coli [2]) | Activity (Escherichia coli [3]) | MIC (Escherichia coli [4]) [µg/mL] | MIC (Escherichia coli [5]) [µg/mL] | Activity (Escherichia coli [6]) | Activity (Escherichia coli [7]) | Activity (Escherichia coli [8])
Cc1nnc(SCC2=C(C(=O)O)N3C(=O)[C@@H](NC(=O)Cn4cnnn4)[C@H]3SC2)s1 [CEFAZOLIN] | 2400 | 10000 | inactive | 4 (≈ 8.8 µM) | 4 (≈ 8.8 µM) | Active | Active | 
C[C@H]1c2cccc(O)c2C(=O)C2=C(O)[C@]3(O)C(=O)C(C(N)=O)=C(O)[C@@H](N(C)C)[C@@H]3[C@@H](O)[C@@H]21.O [DOXYCYCLINE] |  |  | Active | 4 | 3 |  |  | Active
CO[C@H]1/C=C/O[C@@]2(C)Oc3c(C)c(O)c4c(O)c(c(/C=N/N5CCN(C)CC5)c(O)c4c3C2=O)NC(=O)/C(C)=C\C=C\[C@H](C)[C@H](O)[C@@H](C)[C@@H](O)[C@@H](C)[C@H](OC(C)=O)[C@@H]1C [RIFAMPIN] |  |  | Active | 16 (≈ 19.4 µM) | 16 (≈ 19.4 µM) |  |  | Active
NC[C@H]1O[C@H](O[C@H]2[C@H](O)[C@@H](O[C@H]3O[C@H](CO)[C@@H](O)[C@H](N)[C@H]3O)[C@H](N)C[C@@H]2N)[C@H](N)C[C@@H]1O [TOBRAMYCIN] | 760 | 3300 | inactive | 1.5 (≈ 3.21 µM) | 2 (≈ 4.28 µM) | Active | Active | 
